From ChEMBL document CHEMBL4680236, “Design, synthesis and structure-activity relationships of novel 15-membered macrolides: Quinolone/quinoline-containing sidechains tethered to the C-6 position of azithromycin acylides” (Eur J Med Chem, 2020)
In brackets after ≈: the same amount, converted by molar mass.

Assays:
Assay type in all cases: functional
Streptococcus pneumoniae [1] = assay: Antibacterial activity against MLSB-resistant Streptococcus pneumoniae 07P390 harboring ermB gene assessed as reduction in microbial growth
Staphylococcus aureus [2] = assay: Antibacterial activity against MLSB/methicillin/ciprofloxacin-resistant Staphylococcus aureus PU32 harboring ermA gene assessed as reduction in microbial growth
Staphylococcus aureus [3] = assay: Antibacterial activity against MLSB/methicillin-resistant Staphylococcus aureus 15B196 assessed as reduction in microbial growth relative to ciprofloxacin
Streptococcus pyogenes [4] = assay: Antibacterial activity against MLSB-resistant Streptococcus pyogenes 12-206 harboring ermA gene assessed as reduction in microbial growth
Haemophilus influenzae [5] = assay: Antibacterial activity against azithromycin-susceptible Haemophilus influenzae ATCC 49247 assessed as reduction in microbial growth
Staphylococcus aureus [6] = assay: Antibacterial activity against MLSB/methicillin-resistant Staphylococcus aureus 15B196 assessed as reduction in microbial growth
Staphylococcus aureus [7] = assay: Antibacterial activity against MLSB/methicillin/ciprofloxacin-resistant Staphylococcus aureus PU32 harboring ermA gene assessed as reduction in microbial growth relative to ciprofloxacin
Haemophilus influenzae [8] = assay: Antibacterial activity against azithromycin-susceptible Haemophilus influenzae ATCC 49247 assessed as reduction in microbial growth relative to ciprofloxacin
Streptococcus pneumoniae [9] = assay: Antibacterial activity against penicillin-susceptible Streptococcus pneumoniae PU09 harboring mef gene assessed as reduction in microbial growth
Streptococcus pneumoniae [10] = assay: Bactericidal activity against Erythromycin-susceptible Streptococcus pneumoniae ATCC 49619
Summary of the method: (§1)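 Bacteria were exposed to 1- to 8-fold MIC of the sample, then transferred to fresh medium without antibacterial. After further incubation, colonies were counted. MBC was taken as the lowest concentration giving a >3 log10 reduction in colony number.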

Haemophilus influenzae [11] = assay: Ratio of MBC to MIC against azithromycin-susceptible Haemophilus influenzae ATCC 49247
Streptococcus pneumoniae [12] = assay: Antibacterial activity against Erythromycin-susceptible Streptococcus pneumoniae ATCC 49619 assessed as reduction in microbial growth
Streptococcus pneumoniae [13] = assay: Ratio of MBC to MIC against penicillin-susceptible Streptococcus pneumoniae PU09
Staphylococcus aureus [14] = assay: Bactericidal activity against MLSB/methicillin-resistant Staphylococcus aureus 15B196
Summary of the method: (§2)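 Bacteria were exposed to 1- to 8-fold their MIC of test sample, then transferred to fresh culture medium without antibacterial compound and incubated for the required time. Colonies were then counted. MBC is the lowest concentration giving a reduction in colony number of >3 Log₁₀.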

Haemophilus influenzae [15] = assay: Bactericidal activity against azithromycin-susceptible Haemophilus influenzae ATCC 49247; summary of the method: as §1
Staphylococcus aureus [16] = assay: Bactericidal activity against MLSB/methicillin/ciprofloxacin-resistant Staphylococcus aureus PU32 harboring ermA gene; summary of the method: as §2
Staphylococcus aureus [17] = assay: Ratio of MBC to MIC against MLSB/methicillin/ciprofloxacin-resistant Staphylococcus aureus PU32 harboring ermA gene
Streptococcus pneumoniae [18] = assay: Ratio of MBC to MIC against Erythromycin-susceptible Streptococcus pneumoniae ATCC 49619
Streptococcus pneumoniae [19] = assay: Bactericidal activity against penicillin-susceptible Streptococcus pneumoniae PU09 harboring mef gene; summary of the method: as §2
Streptococcus pneumoniae [20] = assay: Ratio of MBC to MIC against MLSB-resistant Streptococcus pneumoniae 07P390 harboring ermB
Streptococcus pneumoniae [21] = assay: Bactericidal activity against MLSB-resistant Streptococcus pneumoniae 07P390 harboring ermB gene assessed as reduction in microbial growth; summary of the method: as §2
Streptococcus pyogenes [22] = assay: Bactericidal activity against MLSB-resistant Streptococcus pyogenes 12-206 harboring ermA gene; summary of the method: as §2
Streptococcus pyogenes [23] = assay: Ratio of MBC to MIC against MLSB-resistant Streptococcus pyogenes 12-206 harboring ermA gene

Structure (SMILES) | MIC (Streptococcus pneumoniae [1]) [µg/mL] | MIC (Staphylococcus aureus [2]) [µg/mL] | MIC (Streptococcus pyogenes [4]) [µg/mL] | MIC (Haemophilus influenzae [5]) [µg/mL] | MIC (Staphylococcus aureus [6]) [µg/mL] | MIC (Streptococcus pneumoniae [9]) [µg/mL] | MBC (Streptococcus pneumoniae [10]) [µg/mL] | Ratio (Haemophilus influenzae [11]) | MIC (Streptococcus pneumoniae [12]) [µg/mL] | Ratio (Streptococcus pneumoniae [13]) | MBC (Staphylococcus aureus [14]) [µg/mL] | MBC (Haemophilus influenzae [15]) [µg/mL] | MBC (Staphylococcus aureus [16]) [µg/mL] | Ratio (Staphylococcus aureus [17]) | Ratio (Streptococcus pneumoniae [18]) | MBC (Streptococcus pneumoniae [19]) [µg/mL] | Ratio (Streptococcus pneumoniae [20]) | MBC (Streptococcus pneumoniae [21]) [µg/mL] | MBC (Streptococcus pyogenes [22]) [µg/mL] | Ratio (Streptococcus pyogenes [23]) | also measured
CC[C@H]1OC(=O)[C@H](C)[C@@H](O[C@H]2C[C@@](C)(OC)[C@@H](O)[C@H](C)O2)[C@H](C)[C@@H](O[C@@H]2O[C@H](C)C[C@H](N(C)C)[C@H]2O)[C@](C)(OC)C[C@@H](C)C(=O)[C@H](C)[C@@H](O)[C@]1(C)O [CLARITHROMYCIN] | > 256 | 64 | > 256 | 16 | ≥ 16 | 8 |  |  |  |  |  |  |  |  |  |  |  |  |  |  | fold change (FC) (Staphylococcus aureus [3]): >57; fold change (FC) (Staphylococcus aureus [7]): 0.11; fold change (FC) (Haemophilus influenzae [8]): 1768
CC[C@H]1OC(=O)[C@H](C)[C@@H](OC(=O)Cc2ccccn2)[C@H](C)[C@@H](O[C@@H]2O[C@H](C)C[C@H](N(C)C)[C@H]2O)[C@](C)(OC(=O)CCNCC#Cc2cnc3ccccc3c2)C[C@@H](C)CN(C)[C@H](C)[C@@H](O)[C@]1(C)O | 1 | 2 |  | 4 | 128 | 2 | 0.125 (≈ 0.132 µM) | 1 | 0.125 | 1 | > 256 | 4 (≈ 4.23 µM) | 8 (≈ 8.45 µM) | 4 | 1 | 2 (≈ 2.11 µM) | >8 | > 8 |  |  | 
CC[C@H]1OC(=O)[C@H](C)[C@@H](OC(=O)Cc2ccccn2)[C@H](C)[C@@H](O[C@@H]2O[C@H](C)C[C@H](N(C)C)[C@H]2O)[C@](C)(OC(=O)CCNCCCc2cnc3ccccc3c2)C[C@@H](C)CN(C)[C@H](C)[C@@H](O)[C@]1(C)O | 2 | 4 |  | 16 | > 256 | 2 | 0.062 (≈ 0.0652 µM) | 1 | 0.062 | 2 |  | 16 (≈ 16.8 µM) | 32 (≈ 33.7 µM) | 8 | 1 | 4 (≈ 4.21 µM) | 8 | 16 |  |  | 
CC[C@H]1OC(=O)[C@H](C)[C@@H](OC(=O)Cc2ccccn2)[C@H](C)[C@@H](O[C@@H]2O[C@H](C)C[C@H](N(C)C)[C@H]2O)[C@](C)(OC(=O)CCNCCC#Cc2ccc3c(c2)c(=O)c(C(=O)O)cn3C2CC2)C[C@@H](C)CN(C)[C@H](C)[C@@H](O)[C@]1(C)O | 64 | 128 | 16 | 32 | > 256 | 2 | 0.5 (≈ 0.472 µM) | 2 | 0.25 | 2 | > 256 | 64 (≈ 60.4 µM) | > 256 |  | 2 | 4 (≈ 3.77 µM) | 4 | 256 | 128 (≈ 121 µM) | 8 | 
CC[C@H]1OC(=O)[C@H](C)[C@@H](OC(=O)Cc2cccnc2)[C@H](C)[C@@H](O[C@@H]2O[C@H](C)C[C@H](N(C)C)[C@H]2O)[C@](C)(OC(=O)CCNCCC#Cc2ccc3c(c2)c(=O)c(C(=O)O)cn3C2CC2)C[C@@H](C)CN(C)[C@H](C)[C@H]2OC(=O)O[C@@]21C | 64 | 128 | 64 | 32 | 256 | 4 | 8 (≈ 7.36 µM) | 2 | 2 | 4 | > 256 | 64 (≈ 58.9 µM) | > 256 |  | 4 | 16 (≈ 14.7 µM) | 2 | 128 | 64 (≈ 58.9 µM) | 1 | 
CC[C@H]1OC(=O)[C@H](C)[C@@H](OC(=O)Cc2ccccn2)[C@H](C)[C@@H](O[C@@H]2O[C@H](C)C[C@H](N(C)C)[C@H]2O)[C@](C)(OC(=O)CCNCCNc2cc3c(=O)c(C(=O)O)cn(C4CC4)c3cc2Cl)C[C@@H](C)CN(C)[C@H](C)[C@@H](O)[C@]1(C)O | 1 | 8 |  | 16 | > 256 | 4 | 0.25 (≈ 0.23 µM) | 2 | 0.25 | 1 |  | 32 (≈ 29.5 µM) | > 64 | >8 | 1 | 4 (≈ 3.68 µM) | >8 | > 8 |  |  | 
CC[C@H]1OC(=O)[C@H](C)[C@@H](OC(=O)Cc2ccccn2)[C@H](C)[C@@H](O[C@@H]2O[C@H](C)C[C@H](N(C)C)[C@H]2O)[C@](C)(OC(=O)CCNCCC#Cc2cncc(C(N)=O)c2)C[C@@H](C)CN(C)[C@H](C)[C@@H](O)[C@]1(C)O | 128 | 16 | 4 | 64 | > 256 | 2 | 0.25 (≈ 0.262 µM) | 2 | 0.25 | 2 | > 256 | 128 (≈ 134 µM) | > 128 | >8 | 1 | 4 (≈ 4.2 µM) |  | > 256 | > 32 | >8 | 
CC[C@H]1OC(=O)[C@H](C)[C@@H](OC(=O)Cc2ccccn2)[C@H](C)[C@@H](O[C@@H]2O[C@H](C)C[C@H](N(C)C)[C@H]2O)[C@](C)(OC(=O)CCNCCC#Cc2ccc3c(c2)c(=O)c(C(N)=O)cn3C2CC2)C[C@@H](C)CN(C)[C@H](C)[C@H]2OC(=O)O[C@@]21C | 64 | 64 | 16 | 64 | 128 | 4 | 1 (≈ 0.921 µM) | 2 | 0.5 | 2 | > 256 | 128 (≈ 118 µM) | > 256 | >4 | 2 | 8 (≈ 7.37 µM) |  | 128 | 64 (≈ 59 µM) | 4 | 
CC[C@H]1OC(=O)[C@H](C)[C@@H](OC(=O)Cc2ccccn2)[C@H](C)[C@@H](O[C@@H]2O[C@H](C)C[C@H](N(C)C)[C@H]2O)[C@](C)(OC(=O)CCNCCCCc2cnc3ccccc3c2)C[C@@H](C)CN(C)[C@H](C)[C@@H](O)[C@]1(C)O | 8 | 4 |  | 16 | 256 | 4 | 0.5 (≈ 0.519 µM) | 2 | 0.25 | 1 | > 256 | 32 (≈ 33.2 µM) | 16 (≈ 16.6 µM) | 4 | 2 | 4 (≈ 4.15 µM) | 4 | 32 |  |  | 
CC[C@H]1OC(=O)[C@H](C)[C@@H](OC(=O)Cc2ccccn2)[C@H](C)[C@@H](O[C@@H]2O[C@H](C)C[C@H](N(C)C)[C@H]2O)[C@](C)(OC(=O)CCNC/C=C/c2cnc3ccccc3c2)C[C@@H](C)CN(C)[C@H](C)[C@@H](O)[C@]1(C)O | 1 | 2 |  | 8 | > 256 | 2 | 0.25 (≈ 0.264 µM) | 2 | 0.125 | 1 |  | 16 (≈ 16.9 µM) | > 16 | >8 | 2 | 2 (≈ 2.11 µM) | >8 | > 8 |  |  | 
CC[C@H]1OC(=O)[C@H](C)[C@@H](OC(=O)Cc2ccccn2)[C@H](C)[C@@H](O[C@@H]2O[C@H](C)C[C@H](N(C)C)[C@H]2O)[C@](C)(OC(=O)CCNCCC#Cc2ccc3ncccc3c2)C[C@@H](C)CN(C)[C@H](C)[C@@H](O)[C@]1(C)O | 32 | 4 | 2 | 4 | > 256 | 0.5 | 0.03 (≈ 0.0312 µM) | 2 | 0.03 | 2 | > 256 | 8 (≈ 8.33 µM) | > 32 | >8 | 1 | 1 (≈ 1.04 µM) |  | 64 | > 16 | >8 | fold change (FC) (Staphylococcus aureus [3]): >44; fold change (FC) (Staphylococcus aureus [7]): 0.0054; fold change (FC) (Haemophilus influenzae [8]): 344
